What all share (assay type): ADME, organism-based
Data set [1] can be described thus: Cmax in wild-type mouse at 30 mg/kg, po in presence of CBIO. Details: dose 30 mg/kg, route oral; call rule not given here. The note with it: in vivo. In a few lines:
(§1)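 Mice (wild-type 129SvEv or DAAO knockout; n = 3–6 per time point, n = 2 at 120 and 240 min for the group also given CBIO 30 mg/kg in 10% DMSO/0.9% saline) dosed orally, 10 ml/kg, with D-serine 30 mg/kg. Cardiac-puncture blood taken at 30, 60, 120, 240 min into heparin tubes and spun to plasma. Methanol extraction, derivatization, then HPLC fluorescence (ex 344/em 443 nm). Parameters from noncompartmental analysis.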

Data set [2] deals with Cerebellum. In words: Drug uptake in wild-type mouse cerebellum at 30 mg/kg, po after 1 hr. Details: dose 30 mg/kg, route oral. The note with it: in vivo. In a few lines:
(§2)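 Wild-type or DAAO knockout mice were given D-serine 30 mg/kg orally. At 1 h, cerebellum and frontal cortex were excised, weighed and frozen at −80°C. Tissue was homogenized and sonicated in 20 volumes (w/v) methanol and spun at 50,000g for 15 min at 4°C. The supernatant was dried, derivatized for 2 min at room temperature, and D-serine was quantified by C18 HPLC with fluorescence detection.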

The nature of data set [3]: Elimination half life in wild-type mouse at 30 mg/kg, po. Also on record: dose 30 mg/kg, route oral. The note with it: in vivo, read-out: beta t1/2 (converted). In a few lines:
as §1

In data set [4] the test system is Cerebellum. In words: Drug uptake in DAAO knockout mouse cerebellum at 30 mg/kg, po after 1 hr. The note with it: in vivo. Details: dose 30 mg/kg, route oral. In a few lines:
as §2

Data set [5] in a line: Elimination half life in wild-type mouse at 30 mg/kg, po in presence of CBIO. Details: dose 30 mg/kg, route oral. The note with it: in vivo, read-out: beta t1/2 (converted). In a few lines: as §1
A short description of data set [6]: Tmax in wild-type mouse at 30 mg/kg, po in presence of CBIO. Also on record: dose 30 mg/kg, route oral. The note with it: in vivo. In a few lines: as §1
Data set [7] has as its system Cortex. In words: Drug uptake in wild-type mouse cortex at 30 mg/kg, po after 1 hr. Also on record: dose 30 mg/kg, route oral. The note with it: in vivo. In a few lines: as §2
A short description of data set [8]: AUC (0 to infinity) in wild-type mouse at 30 mg/kg, po in presence of CBIO. Details: time infinity, dose 30 mg/kg, route oral. The note with it: plasma. In a few lines: as §1
Data set [9] is described as follows: Elimination half life in DAAO knockout mouse at 30 mg/kg, po. Also on record: dose 30 mg/kg, route oral. The note with it: in vivo, read-out: beta t1/2. In a few lines:
(§3)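 DAAO knockout mice were dosed orally (10 ml/kg) with D-serine 30 mg/kg, n = 3–6 per time point, and plasma was taken at 30–240 min. D-serine was measured by methanol extraction, derivatization and reversed-phase HPLC with fluorescence detection. Cmax and Tmax are observed values. t½ = 0.693/λz with uniform weighting. AUClast is by the log-linear trapezoidal rule, with variance by Bailer's method.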

Data set [10] can be described thus: AUC (0 to last) in wild-type mouse at 30 mg/kg, po. Also on record: time 0 - last, dose 30 mg/kg, route oral. The note with it: plasma. In a few lines: as §1
The nature of data set [11]: Tmax in DAAO knockout mouse at 30 mg/kg, po. The note with it: in vivo. Also on record: dose 30 mg/kg, route oral. In a few lines:
as §1

Data set [12] is described as follows: AUC (0 to infinity) in wild-type mouse at 30 mg/kg, po. Details: time infinity, dose 30 mg/kg, route oral. The note with it: plasma. In a few lines: as §1
Data set [13] is described as follows: Cmax in DAAO knockout mouse at 30 mg/kg, po. Details: dose 30 mg/kg, route oral. The note with it: in vivo. In a few lines:
as §1

The nature of data set [14]: Tmax in wild-type mouse at 30 mg/kg, po. The note with it: in vivo. Also on record: dose 30 mg/kg, route oral. In a few lines:
as §1

Data set [15] deals with Cortex. In words: Drug uptake in DAAO knockout mouse cortex at 30 mg/kg, po after 1 hr. The note with it: in vivo. Also on record: dose 30 mg/kg, route oral. In a few lines:
as §2

Data set [16] is described as follows: AUC (0 to last) in wild-type mouse at 30 mg/kg, po in presence of CBIO. The note with it: plasma. Also on record: time 0 - last, dose 30 mg/kg, route oral. In a few lines: as §1
Data set [17] in a line: AUC (0 to last) in DAAO knockout mouse at 30 mg/kg, po. Details: time 0 - last, dose 30 mg/kg, route oral. The note with it: plasma. In a few lines:
as §3

Data set [18] in a line: Cmax in wild-type mouse at 30 mg/kg, po. Also on record: dose 30 mg/kg, route oral. The note with it: in vivo. In a few lines: as §1

Bounds are passed on as bounds.

On to `N[C@H](CO)C(=O)O` [(D)-SERINE], for which the Cmax in [1] was determined as 24300 ng/mL; in [13] it was 27800 ng/mL; in data set [18] it was 19600 ng/mL. Further, the Drug uptake result is given as “Not Active” in the data set with Cerebellum [2], “Active” in the data set with Cerebellum [4], “Active” with Cortex [7] and “Active” in the data set with Cortex [15]. The half-life in [3] is 72 min; in data set [5] it was 90 min; in data set [9], more than 600 min. Besides, the Tmax stood at 1 h in [6], 2.7 h in data set [11] and 42 min in data set [14]. Moreover, the AUC(0-inf) in [8] worked out at 80900 ng·h/mL; in [12], 46000 ng·h/mL. Further, the results for the area under the curve AUC(0-t) in [10], in [16] and in [17] were 40600 ng·h/mL, 65800 ng·h/mL and 95800 ng·h/mL, respectively.

The values are drawn from ChEMBL document CHEMBL3525910, “Pharmacokinetics of oral D-serine in D-amino acid oxidase knockout mice” (Drug Metab Dispos, 2012).
